The record followed here is ChEMBL document CHEMBL1128308, “Synthesis and antiinflammatory activity of certain 5,6,7,8-tetrahydroquinolines and related compounds” (J Med Chem, 1995).

The target of assay [1] is T1, Polyunsaturated fatty acid 5-lipoxygenase (Rattus norvegicus) (UniProt P12527).
T1 sequence (whole entry): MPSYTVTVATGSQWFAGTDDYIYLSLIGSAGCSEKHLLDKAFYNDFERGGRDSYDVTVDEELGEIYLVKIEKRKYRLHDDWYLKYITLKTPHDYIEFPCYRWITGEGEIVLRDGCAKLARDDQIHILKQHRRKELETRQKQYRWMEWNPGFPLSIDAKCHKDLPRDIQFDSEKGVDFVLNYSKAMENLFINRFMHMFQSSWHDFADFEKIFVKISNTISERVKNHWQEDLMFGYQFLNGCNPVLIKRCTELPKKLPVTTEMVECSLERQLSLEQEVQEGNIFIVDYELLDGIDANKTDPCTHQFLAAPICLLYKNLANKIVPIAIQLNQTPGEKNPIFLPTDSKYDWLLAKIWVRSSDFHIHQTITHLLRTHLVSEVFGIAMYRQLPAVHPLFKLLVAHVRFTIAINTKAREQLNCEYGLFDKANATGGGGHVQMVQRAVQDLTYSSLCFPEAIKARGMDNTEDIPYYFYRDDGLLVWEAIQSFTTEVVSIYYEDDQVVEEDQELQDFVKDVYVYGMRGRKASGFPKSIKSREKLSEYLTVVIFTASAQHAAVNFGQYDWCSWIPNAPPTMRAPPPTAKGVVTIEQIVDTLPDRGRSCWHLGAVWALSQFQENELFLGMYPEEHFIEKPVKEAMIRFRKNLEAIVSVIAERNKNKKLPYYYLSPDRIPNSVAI
The assay is described as follows: Inhibition of 5-lipoxygenase pathway in rat polymorphonuclear assay (inhibition of 5-HETE formation). Put shortly:
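Rat polymorphonuclear leucocytes at 10^7 cells/mL in HBSS (Mg2+, Ca2+, 10 mM cysteine) were preincubated with compound, added in DMSO, for 10 min at 37 °C with shaking. Radiolabeled eicosanoids (5-HETE for the 5-LO pathway, TXB2 for the CO pathway) were separated by HPLC and detected with an in-line radioactivity detector. Results are given as percent change at 10 µM or 50 µM.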

Assay [2] relates to Rattus norvegicus. Briefly: Antiinflammatory activity by rat Carrageenan edema assay at 50 mg/kg peroral administration (3h edema). Particulars: route oral. Type of assay: functional. In short, it runs like this:
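Groups of six male Sprague-Dawley rats (150-165 g) were dosed po in 0.5% methyl cellulose. One hour later, 0.1 mL of 1% carrageenan was injected subplantar into the right hind paw. Edema was taken as the 3 h paw volume minus the zero-time volume and expressed as percent change versus vehicle; screening dose was 50 mg/kg po.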
A general note: In the carrageenan paw model, swelling and tenderness develop within hours.

Assay [3] has as its target T1, Polyunsaturated fatty acid 5-lipoxygenase (Rattus norvegicus). Briefly: Inhibition of 5-lipoxygenase pathway in rat polymorphonuclear assay, by ability to inhibit formation of LTB4 AT 10 uM.
Assay [4] has as its system Rattus norvegicus. Briefly: Antiinflammatory activity by rat adjuvant arthritis assay at 30 mg/kg peroral administration (uninjected paw at day 16). Particulars: route oral.

With `Cc1ccc([C@@H](O)[C@@H]2CCCCc3cccnc32)cc1`, the Change was -37% in assay [1], -33% in the assay with Rattus norvegicus [2], -37% in assay [3] and -42% with Rattus norvegicus [4].

With `COc1cccc(C(O)c2nc3c(cc2C)CCCCC3)c1` (stereo not drawn), the Change in assay [1] was -34%; with Rattus norvegicus [2], -28%; in assay [3] it was -50%; with Rattus norvegicus [4], -14%.

On to `Cc1ccc(C(O)c2ccc3c(n2)CCCCC3)cc1` (stereo not drawn), for which the Change in assay [1] was -28%; with Rattus norvegicus [2], -26%; in assay [3], -25%; in the assay on Rattus norvegicus [4], -33%.

As to `Cc1ccc([C@H](O)[C@@H]2CCCCc3cccnc32)cc1`, the Change in assay [1] is -31%; with Rattus norvegicus [2] it was -26%; in assay [3] it was -37%; in the assay with Rattus norvegicus [4], -32%.

`Cc1cc2c(nc1C(O)c1cccnc1)CCCCC2` (stereo not drawn): the Change in assay [1] was -5%; with Rattus norvegicus [2], -14%; in assay [3], 9%; with Rattus norvegicus [4], 18%.

`Cc1ccc([C@@H](O)[C@H]2c3ncc(C)cc3CCC2(C)C)cc1`: the Change in assay [1] was 27%; in the assay on Rattus norvegicus [2] it was -19%; in assay [3], 8%; with Rattus norvegicus [4] it was -39%.

As for `Cc1cc2c(nc1C(O)c1cccs1)CCCCC2` (stereo not drawn), the Change was 37% in assay [1], -9.5% with Rattus norvegicus [2], 34% in assay [3] and -6% with Rattus norvegicus [4].

`Cc1ccc([C@H](O)[C@@H]2CCCc3cc(C)cnc32)cc1`: the Change in assay [1] was -49%; in the assay on Rattus norvegicus [2], -33%; in assay [3], -48%; in the assay with Rattus norvegicus [4] it was 49%.

`Cc1cc2c(nc1C(O)c1ccccc1)CCCCC2` (stereo not drawn): the Change in assay [1] was -29%; in the assay on Rattus norvegicus [2] it was -45%; in assay [3], -4%; in the assay on Rattus norvegicus [4], -45%.

On to `Cc1ccc(C(N)c2nc3c(cc2C)CCCCC3)cc1` (stereo not drawn), for which the Change in assay [1] was -23%; in the assay on Rattus norvegicus [2], -10%; in assay [3], -29%; with Rattus norvegicus [4], -3%.

On to `COC(c1ccc(C)cc1)c1nc2c(cc1C)CCCCC2` (stereo not drawn), for which the Change was -10% in assay [1], -9.5% in the assay on Rattus norvegicus [2], -12% in assay [3] and -26% with Rattus norvegicus [4].

In the case of `Cc1ccc(C(O)c2nc3c(cc2C)CCC3)cc1` (stereo not drawn), the Change in assay [1] was -45%; in the assay with Rattus norvegicus [2], -3.5%; in assay [3], -43%; with Rattus norvegicus [4], -2%.

As to `Cc1cc2c(nc1C(O)c1ccc(C(F)(F)F)cc1)CCCCC2` (stereo not drawn), the Change is 5% in assay [1], -24% in the assay on Rattus norvegicus [2], 40% in assay [3] and -18% in the assay with Rattus norvegicus [4].

For the molecule `Cc1cnc2c(c1)CCCC2[S+]([O-])c1ccccc1` (stereo not drawn), the Change in assay [1] is 50%; in the assay with Rattus norvegicus [2], -25%; in assay [3], 13%; in the assay with Rattus norvegicus [4], 13%.

`Cc1cc2c(nc1C(O)c1cccc(Cl)c1)CCCCC2` (stereo not drawn): the Change in assay [1] is -42%; in the assay with Rattus norvegicus [2], -28%; in assay [3], -51%; in the assay on Rattus norvegicus [4] it was 30%.

On to `Cc1ccc(C(O)Cc2ccc3c(n2)CCCCC3)cc1` (stereo not drawn), for which the Change in assay [1] was -14%; with Rattus norvegicus [2] it was -41%; in assay [3] it was -29%; in the assay with Rattus norvegicus [4] it was 28%.

`COc1cc(/C=C2\CCCc3cc(C)cnc32)ccc1O`: the Change is -36% with Rattus norvegicus [2] and -1% with Rattus norvegicus [4].

As for `Cc1ccc(C(=O)c2nc3c(cc2C)CCCCC3)cc1`, the Change in assay [1] was -49%; in the assay with Rattus norvegicus [2] it was -59%; in assay [3] it was -52%; with Rattus norvegicus [4] it was -26%.

Consider `Cc1ccc(Cc2nc3c(cc2C)CCCCC3)cc1`, for which the Change in assay [1] is -37%; in the assay on Rattus norvegicus [2], -26%; in assay [3], -57%.
